Results from ChEMBL document CHEMBL1152965, “Synthesis and in vitro antiplasmodial evaluation of 4-anilino-2-trichloromethylquinazolines” (Bioorg Med Chem, 2009).

Key:
[1] = Selectivity index, ratio of IC50 for human K562 cells to IC50 for chloroquine, pyrimethamine and proguanil-resistant Plasmodium falciparum W2; assay type: toxicity, cell-based; details: K562 cells (cytotoxicity) versus Plasmodium falciparum W2, read-out: Ratio IC50
In short: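 SI = K562 IC50 / W2 IC50. Live cells counted by flow cytometry after propidium iodide stain. IC50 by non-linear regression, mean of three independent experiments.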

[2] = test system: K562; experiment: Cytotoxicity against human K562 cells after 72 hrs by flow cytometry; assay type: cell-based; details: K562, 72 h
In short: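 Chemosensitive K562 subline, late log phase, in phenol-red-free RPMI with 10% serum. Compound range added in duplicate (DMSO <0.5%). After 72 h at 37 °C, 6% CO₂, cells stained with propidium iodide and live cells in a 100 µL sample counted by flow cytometry. IC50 from non-linear regression of dose-response curves, mean of three independent experiments.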

[3] = test system: Salmonella enterica subsp. enterica; experiment: Mutagenic activity in Salmonella Typhimurium TA102 assessed as number of spontaneous and drug-induced revertants after 48 hrs in presence of 4% S9 mixture by Ames test; assay type: toxicity, organism-based; details: salmonella enterica subsp. enterica serovar typhimurium
In short: (§1)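 Liquid-incubation Ames variant. Tester strains grown overnight in nutrient broth. 5×10^-3 M DMSO solution of compound added to 0.1 mL culture, with or without 4% S9 mix, 1 h at 37 °C with shaking. Top agar added and mixture plated on Vogel-Bonner agar. After 48 h at 37 °C in the dark, revertants per plate counted with a laser colony counter.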

[4] = test system: Plasmodium falciparum; experiment: Antimalarial activity as reduced parasitaemia after 48 hrs against chloroquine, pyrimethamine and proguanil-resistant Plasmodium falciparum W2 infected in type A+ human erythrocytes by flow cytometry; assay type: functional, organism-based; details: W2, 48 h
[5] = test system: Leishmania donovani; experiment: Antileishmanial activity against Leishmania donovani HOM/IN/01/2001 promastigotes after 72 hrs by flow cytometry; assay type: functional, organism-based; details: HOM/IN/01/2001, 72 h
In short: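 GFP-transfected promastigotes, log phase, in M199 with 10% FCS and 500 µg/mL G418, seeded at 10⁵ parasites/mL. Compounds in DMSO (final <0.5% v/v) added in duplicate over a concentration range. Incubated 72 h at 27 °C.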

[6] = test system: Salmonella enterica subsp. enterica; experiment: Mutagenic activity in Salmonella Typhimurium TA102 assessed as number of spontaneous and drug-induced revertants after 48 hrs in absence of 4% S9 mixture by Ames test; assay type: toxicity, organism-based; details: salmonella enterica subsp. enterica serovar typhimurium; in short: as §1
[7] = test system: Salmonella enterica subsp. enterica; experiment: Mutagenic activity in Salmonella Typhimurium TA97a assessed as number of spontaneous and drug-induced revertants after 48 hrs in presence of 4% S9 mixture by Ames test; assay type: toxicity, organism-based; details: salmonella enterica subsp. enterica serovar typhimurium; in short: as §1
[8] = test system: Toxoplasma gondii; experiment: Antitoxoplasmic activity against Toxoplasma gondii tachyzoites infected in HFF assessed as beta-galactosidase activity after 96 hrs by colorimetric microtiter assay; assay type: functional, organism-based
In short: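 Tachyzoites of the PRU-β-Gal strain. 10⁴ HFF cells per well grown to confluence in phenol-red-free RPMI with 10% FCS. Monolayers infected with 2.10³ parasites per well for 3 h, then compounds in DMSO (final <0.5%) added in triplicate. Incubated 96 h at 37 °C, 6% CO₂. CPRG added at 500 µM final for a further 24 h. Read at 570/630 nm, blanked on uninfected wells. IC50 from three independent experiments.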

[9] = test system: Salmonella enterica subsp. enterica; experiment: Mutagenic activity in Salmonella Typhimurium TA97a assessed as number of spontaneous and drug-induced revertants after 48 hrs in absence of 4% S9 mixture by Ames test; assay type: toxicity, organism-based; details: salmonella enterica subsp. enterica serovar typhimurium; in short: as §1
[10] = test system: Salmonella enterica subsp. enterica; experiment: Mutagenic activity in Salmonella Typhimurium TA98 assessed as number of spontaneous and drug-induced revertants after 48 hrs in absence of 4% S9 mixture by Ames test; assay type: toxicity, organism-based; details: salmonella enterica subsp. enterica serovar typhimurium; in short: as §1
[11] = test system: Salmonella enterica subsp. enterica; experiment: Mutagenic activity in Salmonella Typhimurium TA98 assessed as number of spontaneous and drug-induced revertants after 48 hrs in presence of 4% S9 mixture by Ames test; assay type: toxicity, organism-based; details: salmonella enterica subsp. enterica serovar typhimurium; in short: as §1
[12] = test system: HepG2; experiment: Cytotoxicity against human HepG2 cells after 72 hrs by MTT assay; assay type: cell-based; details: HepG2, 72 h
In short: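 HepG2 cells plated in RPMI with 10% FBS and grown 24 h, then exposed to a range of compound concentrations for 72 h at 37 °C, 6% CO₂. MTT (5 mg/mL stock) added for 2 h, formazan dissolved in DMSO and read at 570 nm against 630 nm. Viability expressed as percent of untreated control. CC50 taken from the dose-response curve.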

[13] = Selectivity index, ratio IC50 for human HepG2 cells to IC50 for chloroquine, pyrimethamine and proguanil-resistant Plasmodium falciparum W2; assay type: functional
In short: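 SI = HepG2 IC50 / W2 IC50. MTT 2 h, formazan dissolved in DMSO, absorbance 570 nm (ref 630 nm). Viability as % of untreated control, IC50 from dose-response curve.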

[14] = test system: Salmonella enterica subsp. enterica; experiment: Mutagenic activity in Salmonella Typhimurium TA100 assessed as number of spontaneous and drug-induced revertants after 48 hrs in presence of 4% S9 mixture by Ames test; assay type: toxicity, organism-based; details: salmonella enterica subsp. enterica serovar typhimurium; in short: as §1

Question: Which results are given for Clc1cccc(Nc2nc(C(Cl)(Cl)Cl)nc3ccccc23)c1?
Answer: selectivity ratio [1]: > 29.4; IC50 [2]: > 50 µM; Activity [3]: Not Active; IC50 [4]: 1.7 µM; IC50 [5]: > 50 µM; Activity [6]: Not Active; Activity [7]: Not Active; IC50 [8]: > 50 µM; Activity [9]: Not Active; Activity [10]: Not Active; Activity [11]: Not Active; IC50 [12]: > 100 µM; Ratio IC50 [13]: >58.8; Activity [14]: Not Active

Question: For ClC(Cl)(Cl)c1nc(Nc2cccc(Br)c2)c2ccccc2n1, which selectivity ratio [1] is on record?
Answer: > 22.7

Question: What about the IC50 [2] of the same compound?
Answer: > 50 µM

Question: And the Activity [3]?
Answer: Not Active

Question: What about the IC50 [4] of the same compound?
Answer: 2.2 µM

Question: What about the IC50 [5] of the same compound?
Answer: > 50 µM

Question: What about the Activity [6] of the same compound?
Answer: Not Active

Question: And the Activity [7]?
Answer: Not Active

Question: What about the IC50 [8] of the same compound?
Answer: > 50 µM

Question: What about the Activity [9] of the same compound?
Answer: Not Active

Question: And the Activity [10]?
Answer: Not Active

Question: What about the Activity [11] of the same compound?
Answer: Not Active

Question: And the IC50 [12]?
Answer: > 100 µM

Question: And the “Ratio IC50” value [13]?
Answer: >45.5

Question: What about the Activity [14] of the same compound?
Answer: Not Active
